Activity calls are given as the source filed them. No cut-off for these calls is given here.
Assays:
[1] = test system: Mus musculus; test: Antioxidant activity in carrageenan-stimulated ICR mouse assessed as increase in GPx activity at 10 mg/kg, ip measured after 5 hrs; assay type: functional; settings: route intraperitoneal
Procedure, shortened: (§1)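 Male ICR mice (n = 6 per group) received the drug 30 min before intraplantar carrageenan, and paw tissue was taken at the 5th hr. Total SOD was measured by inhibition of cytochrome c reduction, CAT by Aebi's method, and cytosolic GPx by Paglia–Valentine. Activities are in U/mg protein, given as mean ± SEM.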

[2] = test system: Mus musculus; test: Antiinflammatory activity in carrageenan-stimulated ICR mouse assessed as decrease in neutrophil number at 8 mg/kg, ip measured after 5 hrs; assay type: functional, organism-based; parameters: dose 8 mg/kg
Procedure, shortened: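 Male ICR mice were dosed 30 min before intraplantar carrageenan, and paw biopsies were taken 5 h later. Tissue was fixed in Dietric solution for 1 week at room temperature, dehydrated in graded ethanol and paraffin-embedded. 7-thickness sections were stained with hematoxylin–eosin or Van Gieson and examined by light microscopy.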

[3] = test system: Mus musculus; test: Antiinflammatory activity in ICR mouse assessed as decrease in carrageenan-induced MDA level at 10 mg/kg, ip measured after 5 hrs; assay type: functional, organism-based; parameters: dose 10 mg/kg
Procedure, shortened: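 Male ICR mice (n = 6 per group) were dosed 30 min before intraplantar carrageenan. MDA in the edematous paw tissue was determined at the 5th hr after carrageenan.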

[4] = test system: Mus musculus; test: Antiinflammatory activity in ICR mouse assessed as inhibition of carrageenan-induced hind paw edema at 10 mg/kg, ip; assay type: functional, organism-based; parameters: dose 10 mg/kg
[5] = test system: Mus musculus; test: Antiinflammatory activity in carrageenan-stimulated ICR mouse assessed as reduction in COX2 immunoreactive cells at 8 mg/kg, ip measured after 5 hrs; assay type: functional, organism-based; parameters: dose 8 mg/kg
[6] = test system: Mus musculus; test: Antioxidant activity in carrageenan-stimulated ICR mouse assessed as increase in SOD activity at 10 mg/kg, ip measured after 5 hrs; assay type: functional; settings: route intraperitoneal; procedure, shortened: as §1
[7] = test system: Mus musculus; test: Antiinflammatory activity in ICR mouse assessed as decrease in carrageenan-induced serum TNFalpha level at 10 mg/kg, ip measured after 5 hrs; assay type: functional, organism-based; parameters: dose 10 mg/kg
Procedure, shortened: (§2)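 Male ICR mice (18–25 g, n = 6 per group). Carrageenan was injected intraplantar into the paw, with drug given 30 min beforehand. Serum was collected at the 5th hr. Nitrite was measured colorimetrically by Griess reaction, and TNF-α by commercial ELISA. Data are mean ± SEM.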

[8] = test system: Mus musculus; test: Down regulation of iNOS protein expression in carrageenan-stimulated ICR mouse at 10 mg/kg, ip measured after 5 hrs by Western blot analysis; assay type: functional; settings: route intraperitoneal
Procedure, shortened: (§3)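 Male ICR mice (18–25 g, n = 6 per group) received intraplantar carrageenan. Paw tissue was taken 5 h after carrageenan. Lysates were made in RIPA buffer and 30 µg protein run on SDS-PAGE/PVDF immunoblot with ECL detection. Band intensities were quantified relative to the carrageenan-alone group across three independent experiments.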

[9] = test system: Mus musculus; test: Antiinflammatory activity in ICR mouse assessed as decrease in carrageenan-induced serum NO level at 10 mg/kg, ip measured after 5 hrs; assay type: functional, organism-based; parameters: dose 10 mg/kg; procedure, shortened: as §2
[10] = test system: Mus musculus; test: Down regulation of COX-2 protein expression in carrageenan-stimulated ICR mouse at 10 mg/kg, ip measured after 5 hrs by Western blot analysis; assay type: functional; settings: route intraperitoneal; procedure, shortened: as §3
[11] = test system: Mus musculus; test: Antiinflammatory activity in ICR mouse assessed as inhibition of carrageenan-induced hind paw edema at 10 mg/kg, ip measured after 4 hrs; assay type: functional, organism-based; parameters: dose 10 mg/kg
[12] = test system: Mus musculus; test: Antioxidant activity in carrageenan-stimulated ICR mouse assessed as increase in CAT activity at 10 mg/kg, ip measured after 5 hrs; assay type: functional; settings: route intraperitoneal; procedure, shortened: as §1
[13] = test system: Mus musculus; test: Antiinflammatory activity in carrageenan-stimulated ICR mouse assessed as reduction in iNOS immunoreactive cells at 8 mg/kg, ip measured after 5 hrs; assay type: functional, organism-based; parameters: dose 8 mg/kg

Q: How did the Activity [1] turn out when `COc1ccc2c(c1)c(CC(=O)O)c(C)n2C(=O)c1ccc(Cl)cc1` [INDOMETHACIN] was run?
A: 10.45 U/mg

Q: And the Activity [2]?
A: Active

Q: And the Activity [3]?
A: Active

Q: What about the Activity [4] of the same compound?
A: Active

Q: What about the Activity [5] of the same compound?
A: Active

Q: And the Activity [6]?
A: 3.85 U/mg

Q: And the Activity [7]?
A: Active

Q: And the Activity [8]?
A: 69.1%

Q: What about the Activity [9] of the same compound?
A: Active

Q: What about the Activity [10] of the same compound?
A: 73.1%

Q: And the Activity [11]?
A: Active

Q: And the Activity [12]?
A: 4.65 U/mg

Q: What about the Activity [13] of the same compound?
A: Active

From ChEMBL document CHEMBL1938286, “A concise synthesis of viscolin, and its anti-inflammatory effects through the suppression of iNOS, COX-2, ERK phosphorylation and proinflammatory cytokines expressions” (Eur J Med Chem, 2012)
